The structures appear in SMILES notation.

Series [1] concerns Kidney. As to the kind of experiment: Biodistribution in Sprague-Dawley rat kidney at 1.48 to 2.22 MBq, iv measured at 5 mins by gamma counting analysis. Format: ADME, organism-based. The note with it: in vivo. A digest of the protocol:
(§1)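 Male Sprague-Dawley rats (250 - 400 g), tail-vein injection of 1.48 - 2.22 MBq radiotracer under 2.5% isoflurane in oxygen; n=4 per time point, euthanized at 5, 30 and 60 min p.i. Brain regions obtained by gross dissection; peripheral tissues collected. Samples weighed, gamma-counted against a diluted-injectate standard; %ID/g calculated.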

The subject of series [2] is Muscle tissue. As to the kind of experiment: Biodistribution in Sprague-Dawley rat muscle at 1.48 to 2.22 MBq, iv measured at 5 mins by gamma counting analysis. Format: ADME, organism-based. The note with it: in vivo. Put shortly:
as §1

For series [3], the system named is Bone. The series is described as follows: Biodistribution in Sprague-Dawley rat bone at 1.48 to 2.22 MBq, iv measured at 5 mins by gamma counting analysis. Format: ADME, organism-based, Bone element. The note with it: in vivo. A digest of the protocol:
as §1

In series [4] the test system is Kidney. As to the kind of experiment: Biodistribution in Sprague-Dawley rat kidney at 1.48 to 2.22 MBq, iv measured at 30 mins by gamma counting analysis. Format: ADME, organism-based. The note with it: in vivo, 0.5 h. Put shortly:
as §1

Series [5] relates to Muscle tissue. The series is described as follows: Biodistribution in Sprague-Dawley rat muscle at 1.48 to 2.22 MBq, iv measured at 30 mins by gamma counting analysis. The format is ADME, organism-based. The note with it: in vivo, 0.5 h. A digest of the protocol: as §1
Series [6] deals with Rattus norvegicus. The series is described as follows: Biodistribution in Sprague-Dawley rat fat tissue at 1.48 to 2.22 MBq, iv measured at 30 mins by gamma counting analysis. The format is ADME, organism-based, Adipose tissue. The note with it: in vivo, 0.5 h. Put shortly: as §1
Series [7] relates to Brain. As to the kind of experiment: Biodistribution in Sprague-Dawley rat brain at 1.48 to 2.22 MBq, iv measured at 30 mins by gamma counting analysis. The note with it: in vivo, 0.5 h. The format is ADME, organism-based. A digest of the protocol:
as §1

The test system of series [8] is Kidney. As to the kind of experiment: Biodistribution in Sprague-Dawley rat kidney at 1.48 to 2.22 MBq, iv measured at 60 mins by gamma counting analysis. Format: ADME, organism-based. The note with it: in vivo, 1 h. A digest of the protocol: as §1
Series [9] concerns Rattus norvegicus. The series is described as follows: Biodistribution in Sprague-Dawley rat fat tissue at 1.48 to 2.22 MBq, iv measured at 60 mins by gamma counting analysis. Format: ADME, organism-based, Adipose tissue. The note with it: in vivo, 1 h. Put shortly: as §1
Series [10] deals with Nucleic Acid. The series is described as follows: Ratio of drug level in striatum to cortex in Sprague-Dawley rat at 1.48 to 2.22 MBq, iv measured at 5 to 30 mins by gamma counting analysis. Format: ADME, organism-based. The note with it: in vivo. Put shortly:
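Striatum, cerebellum and cortex obtained by gross dissection from Sprague-Dawley rats (250 - 400 g, n=4 per time point) after tail-vein injection of 1.48 - 2.22 MBq under isoflurane anesthesia. Tissues weighed and gamma-counted with an injectate standard to give %ID/g; ratios taken from striatal versus non-target uptake.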

For series [11], the system named is Nucleic Acid. As to the kind of experiment: Ratio of drug level in striatum to occipital in cynomolgus monkey at 185 to 259 MBq, iv measured at 40 mins by micro PET image analysis. Format: ADME, organism-based, Macaca fascicularis. The note with it: in vivo. A digest of the protocol: (§2)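 Adult male cynomolgus macaques (~4–6 kg), three independent PET studies per tracer on a microPET Focus 220. Animals fasted 12 h and anesthetized with ketamine (10 mg/kg) plus glycopyrrolate (0.13 mg/kg) i.m. A 10 min positioning transmission scan and a 45 min attenuation transmission scan were run, then a 3 h dynamic emission scan after venous tracer injection. Regional TACs came from ROIs, expressed as SUV (body weight, injected dose).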

The subject of series [12] is Nucleic Acid. The series is described as follows: Ratio of drug level in striatum to temporal region in cynomolgus monkey at 185 to 259 MBq, iv measured at 70 mins by micro PET image analysis. The format is ADME, organism-based, Macaca fascicularis. The note with it: in vivo. Put shortly:
as §2

Series [13] concerns Nucleic Acid. The series is described as follows: Ratio of drug level in striatum to hippocampus in cynomolgus monkey at 185 to 259 MBq, iv measured at 70 mins by micro PET image analysis. The format is ADME, organism-based, Macaca fascicularis. The note with it: in vivo. A digest of the protocol:
as §2

The nature of series [14]: Metabolic stability in cynomolgus monkey plasma assessed as compound remaining at 185 to 259 MBq, iv measured at 60 mins by HPLC analysis. The format is ADME, organism-based, Macaca fascicularis. The note with it: read-out: Stability. A digest of the protocol:
(§3)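 Arterial blood (~1.5 mL) drawn at 2, 15, 30, 60 and 90 min p.i. into heparinized syringes, then centrifuged to plasma. Plasma deproteinated with 2 parts ice-cold methanol. Extract run on C-18 HPLC, MeCN/0.1 M ammonium formate pH 4.5, 0.9 mL/min, UV 254 nm. 1-min fractions over 16 min were well-counted and decay-corrected; parent percentage taken from recovered activity.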

Series [15] is described as follows: Metabolic stability in cynomolgus monkey plasma assessed as compound remaining at 185 to 259 MBq, iv measured at 90 mins by HPLC analysis. The format is ADME, organism-based, Macaca fascicularis. The note with it: read-out: Stability. Put shortly: as §3
Series [16] has as its system Caudate. As to the kind of experiment: Drug uptake in cynomolgus monkey caudate at 185 to 259 MBq, iv measured over 180 mins by micro PET image analysis. Format: ADME, organism-based, Macaca fascicularis, Caudate nucleus. The note with it: in vivo, 3 h. Put shortly:
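Adult male cynomolgus macaques (~4–6 kg), three studies per tracer, fasted 12 h. Induction with ketamine 10 mg/kg plus glycopyrrolate 0.13 mg/kg i.m. Transmission scans of 10 min for positioning and 45 min for attenuation correction, then a 3 h dynamic microPET emission scan after venous injection of 185 - 259 MBq. ROI time-activity curves expressed as SUV (body weight and injected dose).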

For `Cn1cc(-c2ccncc2)c(-c2ccc(OCc3nc4ccccc4cc3OCC[18F])cc2)n1`, the Drug uptake in [1] is on record as 1.789 % ID/g; in [2], 0.166 % ID/g; in series [3] it was 0.182 % ID/g; in series [4], 1.022 % ID/g; in series [5], 0.156 % ID/g; in [6], 0.202 % ID/g. Besides, the Drug uptake is on record as 0.129 % ID/g in [7], 0.841 % ID/g in series [8], 0.124 % ID/g in [9] and “Active” in series [16]. The Ratio was above 2 in [10], above 3 in [11], above 5 in series [12] and above 5 in series [13]. The remaining at 1 h in series [14] came to 55%. In [15], the remaining at 1.5 h is 45%.

These data come from ChEMBL document CHEMBL3627597, “Synthesis of Fluorine-Containing Phosphodiesterase 10A (PDE10A) Inhibitors and the In Vivo Evaluation of F-18 Labeled PDE10A PET Tracers in Rodent and Nonhuman Primate” (J Med Chem, 2015).
